# Experiments:
# [1] = system: a different cell line; conditions: cited from earlier work
# [2] = system: human cannabinoid receptor CB1; conditions: cited from earlier work
# [3] = system: NO production in RAW 264.7 mouse macrophage cells; test: NO assay in LPS-induced RAW 264.7 macrophages; assay type: cell-based; conditions: read-out: IC50, inhibition of NO production; LPS-induced RAW 264.7, 24 h
# Method in brief: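 Mouse RAW 264.7 cells in DMEM with 10% FBS, 5% CO2, seeded at 2 × 10^4 cells/well. After 24 h, test compound or solvent control (1% EtOH) was added, then LPS (0.5 μg/mL). Medium nitrite was measured after 24 h by Griess reagent: sulfanilamide, then naphthylethylenediamine-HCl, 5 min each at RT in the dark, A540. Quantified against a 0–100 μM nitrite standard curve; duplicates.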
# [4] = target: T1, fatty acid amide hydrolase (FAAH) (Homo sapiens, UniProt O00519); test: FAAH inhibitor enzyme assay; assay type: biochemical; conditions: tested at 10 and 100 μM
# T1 sequence (O00519 1-579): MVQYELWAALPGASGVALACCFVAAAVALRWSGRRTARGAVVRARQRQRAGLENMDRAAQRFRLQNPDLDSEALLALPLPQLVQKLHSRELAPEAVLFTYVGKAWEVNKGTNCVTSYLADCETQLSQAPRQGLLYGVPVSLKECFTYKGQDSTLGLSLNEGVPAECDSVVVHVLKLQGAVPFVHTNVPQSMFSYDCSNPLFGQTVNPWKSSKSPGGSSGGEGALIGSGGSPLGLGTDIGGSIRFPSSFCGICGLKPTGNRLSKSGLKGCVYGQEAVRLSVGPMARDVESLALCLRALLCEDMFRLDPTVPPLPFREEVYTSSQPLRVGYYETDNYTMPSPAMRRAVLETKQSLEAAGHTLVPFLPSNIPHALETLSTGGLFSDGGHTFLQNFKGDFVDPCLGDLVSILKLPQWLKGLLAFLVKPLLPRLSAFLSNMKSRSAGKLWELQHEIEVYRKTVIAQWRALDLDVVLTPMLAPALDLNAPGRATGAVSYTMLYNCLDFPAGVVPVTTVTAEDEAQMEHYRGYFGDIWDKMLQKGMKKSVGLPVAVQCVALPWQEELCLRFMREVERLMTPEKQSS
# Method in brief: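 Kit FAAH enzyme was preincubated in assay buffer with the test compound (10 and 100 μM) or solvent control. The reaction was started with AMC arachidonoyl amide substrate (20 μM final) and run for 30 min at 37 °C. Fluorescence was read at ex 350 nm / em 455 nm.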
# [5] = system: HT-29 colon adenocarcinoma cells; test: Cell viability assay; assay type: cell-based; conditions: 48 h, MTT
# Method in brief: (§1)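 Cells grown in DMEM with 10% FBS at 37 °C, 5% CO2. Seeded at 10,500 cells/well (MCF7) or 11,000 cells/well (HT-29). After 24 h, treated with various concentrations of the test compound or solvent control (1% EtOH). Viability was read by MTT after 48 h.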
# [6] = target: T2, CB1 receptor (Homo sapiens, UniProt P21554); test: cAMP functional assay, forskolin-stimulated, CHO-K1 cells expressing CB1; assay type: cell-based; conditions: through CB1 receptor
# [7] = target: T2, CB1 receptor; test: Cannabinoid CB1 receptor binding assay; conditions: read-out: CB1 Ki; human recombinant CB1 in HEK-293 cells, [3H]CP-55940 0.5 nM
# [8] = target: T3, CB2 receptor (Homo sapiens, UniProt P34972); test: Cannabinoid CB2 receptor binding assay; conditions: read-out: CB2 Ki; human recombinant CB2 in HEK-293 cells, [3H]CP-55940 0.5 nM
# [9] = target: T3, CB2 receptor; test: cAMP functional assay, forskolin-stimulated, CHO-K1 cells expressing CB2; assay type: cell-based; conditions: through CB2 receptor
# [10] = system: MCF7 breast cancer cells; test: Cell viability assay; assay type: cell-based; conditions: up to 100 μM, 48 h, MTT
# Method in brief: as §1
# [11] = system: RAW 264.7 cells; test: Cellular viability of RAW 264.7 macrophages; assay type: cell-based, mouse; conditions: RAW 264.7, up to 25 μM
# T2 sequence (P21554 whole entry): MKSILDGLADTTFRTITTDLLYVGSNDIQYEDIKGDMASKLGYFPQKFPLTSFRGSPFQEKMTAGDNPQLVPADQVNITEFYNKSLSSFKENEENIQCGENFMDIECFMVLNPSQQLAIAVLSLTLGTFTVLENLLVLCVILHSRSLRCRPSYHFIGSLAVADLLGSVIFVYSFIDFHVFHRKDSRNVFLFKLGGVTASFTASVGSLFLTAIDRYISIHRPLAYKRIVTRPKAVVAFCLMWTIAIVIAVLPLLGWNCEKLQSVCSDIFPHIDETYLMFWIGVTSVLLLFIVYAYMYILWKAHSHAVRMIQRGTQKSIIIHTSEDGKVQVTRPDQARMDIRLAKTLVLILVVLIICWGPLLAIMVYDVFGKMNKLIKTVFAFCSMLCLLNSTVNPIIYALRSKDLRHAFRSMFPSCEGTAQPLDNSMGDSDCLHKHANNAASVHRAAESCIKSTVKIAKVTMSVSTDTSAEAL
# T3 sequence (P34972 whole entry): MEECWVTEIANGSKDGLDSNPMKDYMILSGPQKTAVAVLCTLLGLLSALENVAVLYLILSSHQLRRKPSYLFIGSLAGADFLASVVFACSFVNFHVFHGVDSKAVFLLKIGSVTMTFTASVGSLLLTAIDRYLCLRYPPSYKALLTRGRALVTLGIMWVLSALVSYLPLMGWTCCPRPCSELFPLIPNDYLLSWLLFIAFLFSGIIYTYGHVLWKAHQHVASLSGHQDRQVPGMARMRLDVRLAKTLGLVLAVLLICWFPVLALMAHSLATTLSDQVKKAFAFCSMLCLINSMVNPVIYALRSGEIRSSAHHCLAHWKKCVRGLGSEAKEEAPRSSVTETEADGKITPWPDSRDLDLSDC
Structure (SMILES),Cytotoxic properties [1],Selectivity for the CB1 receptor over CB2 ([2]; human CB1 vs CB2 binding),"Ki ([2]; read-out: CB1 Ki, human CB1) [µM]",IC50 [3] [µM],FAAH inhibition [4],Cytotoxicity against HT-29 ([5]; up to 100 μM),Functional mode at CB1 (inhibition of forskolin-stimulated cAMP accumulation) [6],Ki [7] [µM],Ki [8] [µM],Functional mode at CB2 (inhibition of forskolin-stimulated cAMP accumulation) [9],Cytotoxicity against MCF7 [10],"IC50 ([5]; read-out: IC50, cytotoxicity to HT-29 cells) [µM]",Effect on cellular viability [11]
"CCCCCCCCCCCCC/C=C/CCC(=O)N(C)[C@H](CO)COC [Compound 4, serinolamide A]",showed some cytotoxic properties,more than 5 fold,1.3,,,,,,,,,,
"CCCCCCCCCCCCC/C=C/CCC(=O)N[C@H](CO)COC [Compound 5, Serinolamide B]",,,,> 25,no considerable inhibitory effects,failed to show significant cytotoxicity,cannabinoid receptor agonists,16.4,5.2,cannabinoid receptor agonists,failed to show significant cytotoxicity,,
"CCCCCCC[C@@H](C/C=C/CCC(=O)N(C)C/C(=C/Cl)C/C(=C\C(=O)N1CC(O)CC1=O)OC)OC (stereo partly shown) [Compound 6, malyngamide B]",,,,6.2,no considerable inhibitory effects,,cannabinoid receptor agonists,3.6,2.6,cannabinoid receptor agonists,,26,without affecting cellular viability

# Source: paper PMC3748600 (Chembiochem : a European journal of chemical biology, 2012)
